Screening data (PubChem BioAssay)
STEP inh: STEP (human) phosphatase inhibition | P54829 | recombinant STEP, OMFP fluorogenic substrate, fluorescence | inhibition, % at 20 µM | actives 0.25% (n = 360,000);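 active means inhibition at 20 µM, scaled per plate between control wells, above about 37%, limit read from the data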;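 further: 0% = DMSO with enzyme and substrate and 100% = substrate only without enzyme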
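Material: STEP (striatal-enriched tyrosine phosphatase) enzyme, cell-free | Medium: 50 mM Bis-Tris pH 6.0 with 2.5 mM DTT and 0.005% Tween 20 | Read-out: Percent inhibition scaled to no-enzyme and uninhibited-enzyme controls, plate-pattern corrected | Signal: Fluorescence read at 480 nm ex / 540 nm em | Times: 20 min reaction, room temperature, in the dark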
Scp1 inh: blocks human Scp-1 phosphatase activity | Q9GZU7 | Recombinant Scp1, phosphopeptide, malachite green phosphate absorbance | inhibition, % at 20 µM | actives 0.88% (n = 340,000) | AID 493091;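 active means inhibition above about 50% at 20 µM, limit read from the data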;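 further: plate controls were DMSO wells with enzyme for no effect and wells lacking enzyme for full effect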
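Test system – truncated SCP-1 phosphatase (76-261aa) · Reagent – Phosphorylated 17-residue peptide substrate · Incubation – 45 min room-temperature reaction, 5 min colour, 30 min stabiliser · Detection – colorimetric phosphate reagent with accelerator and stabiliser, absorbance at 630 nm · Measure – % inhibition at 20 µM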
NadD inh: blocks S. aureus nicotinate mononucleotide adenylyltransferase | purified NadD enzyme, colorimetric absorbance read-out | inhibition, % at 20 µM | actives 0.78% (n = 360,000) | AID 602399; in the data active means inhibition above about 26%
DNMT1 block: DNMT1 (human) enzyme inhibition. P26358. DNMT1 molecular beacon, Hinp1I cleavage, fluorescence. inhibition (reported as % activation of signal), % at 10 µM. actives 0.83% (n = 360,000); in the data active means inhibition above about 50%
LMPTP block: blocks human LMPTP phosphatase; AID 651560; actives 0.22% (n = 360,000); recombinant LMPTP-A, OMFP fluorogenic substrate, fluorescence intensity; P24666; inhibition, % at 20 µM;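 active means compounds that cut the enzyme signal by at least half of the control window in the single-dose screen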;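 further: plate controls were DMSO wells with enzyme plus substrate for no effect and substrate without enzyme for full effect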
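Assay system: LMPTP-A phosphatase enzyme | Input: 0.625 nM enzyme | Also added: Fluorogenic phosphatase substrate OMFP at 400 µM final | Compound dosing: One test concentration per compound, 20 µM, with 3% DMSO overall | Schedule: 50 min enzyme reaction at room temperature, protected from light | Signal: Fluorescence intensity | Benchmarks: no-enzyme and uninhibited controls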
SUMO1-SIM PPI: modulators of human SUMO1-mediated protein-protein interactions; inhibition, % at 20 µM; actives 0.33% (n = 360,000); AID 602429; SUMO1 binding to a labelled peptide, TR-FRET, 1 h; P63165; in the data active means inhibition above about 37%
Scp-1 conf: Scp-1 (human) inhibition, single-dose confirmed | AID 540281 | recombinant SCP-1 catalytic domain, phosphate release, malachite green absorbance | actives 61% (n = 2,500) | shares compounds with Scp1 inh | inhibition, % at 20 µM;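 further: plate controls were DMSO with enzyme for no effect and buffer wells lacking enzyme for full effect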
Scp-1 MG ctr: interferes with malachite green readout, flagging false Scp-1 hits. apparent inhibition (interference), % at 20 µM. 2,500 tested, under 10 active. Colorimetric interference counterscreen, malachite green absorbance 630 nm. shares compounds with Scp1 inh;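 further: compounds added after enzyme reaction finished so only phosphate colour detection is probed; plate controls were DMSO wells with completed Scp-1 reaction for no effect and substrate wells lacking enzyme for full effect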
Scp-1 Tm shift: Scp-1 (human) binding by thermal shift | thermal shift relative to vanadate control, % at 40 µM | Recombinant SCP1, Sypro Orange thermal shift Tm | shares compounds with Scp1 inh | actives 25% (n = 1,500) | AID 540329;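 active means substances whose mean melting-temperature shift, as a percentage of the reference inhibitor's shift, reaches about 5.3%, limit read from the data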;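 further: 0% = Tm of DMSO wells and 100% = Tm with sodium orthovanadate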
* hit, by the source's call; x = not tested or not shown. In the library only some 2.4% were active in any assay of this set; here they are far more common.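 How the source made its calls, unless noted: active means inhibition of at least 30% at 20 µM; inactive means the rest.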

SMILES	STEP inh	Scp1 inh	NadD inh	DNMT1 block	LMPTP block	SUMO1-SIM PPI	Scp-1 conf	Scp-1 MG ctr	Scp-1 Tm shift
O=C(NCCCN1CCCC1=O)Nc1ccccc1F	-1	-4	4	0	-1	-3	-6	-4	x
O=C1N=C(N2CCOCC2)S/C1=C\c1cccnc1	-4	-3	-5	1	-1	-5	x	x	x
CNC(=O)c1cc2cccc(OC)c2oc1=O	1	6	3	-1	-1	-16	x	x	x
CC(C)OC(=O)CSc1nc(-c2ccc(F)cc2)nc2ccc(F)cc12	-8	-7	5	4	0	1	x	x	x
Cc1cc[n+](-c2nc([O-])sc2/C=N/Nc2ccc([N+](=O)[O-])cc2)cc1	-1	-3	3	-8	6	-32	x	x	x
Cc1ccc(NC(=O)N2CCC(NC(=O)c3cccc(C)c3)CC2)cc1	0	103*	7	7	1	-3	55*	-9	-7
COc1ccc(CNC(=O)C2CCCN(S(=O)(=O)N3CCC(C)CC3)C2)c(OC)c1 (centres undefined)	-1	69*	-4	-3	1	-4	-14	-15	x
COc1ccc2c(c1)c(=O)oc1c(C)c(OCc3ccc(C(=O)O)cc3)ccc12	41*	93*	15	5	58*	45*	58*	-10	-12
COc1ccc(C(=O)Nc2cnc3sc(C)nn3c2=O)cc1	-1	51*	-9	1	-2	4	-17	-19	x
C[C@H](CO)N1C[C@H](C)[C@@H](CN(C)C(=O)Nc2ccc(C(F)(F)F)cc2)Oc2c(NC(=O)c3ccncc3)cccc2C1=O	0	88*	9	3	-1	-5	-3	-15	x
CC(C)c1ccc(NC(=O)C2CC(=O)N(C(C)C)C2)cc1 (centres undefined)	2	-9	4	0	1	2	-11	-12	x
CCOc1cc(C(c2c(C)[nH][nH]c2=O)c2c(C)[nH][nH]c2=O)ccc1OCc1ccc([N+](=O)[O-])cc1	-2	-5	25	-26	2	-13	x	x	x
O=C(CSc1nc2ccccc2n1CCc1ccccc1)N1CCOCC1	-1	-3	4	-4	-2	4	x	x	x
Cc1cc(NC(=O)CCC(=O)N(Cc2ccco2)C(C(=O)NC2CCCC2)c2ccc(F)cc2)no1 (centres undefined)	2	-9	-3	2	-1	-1	x	x	x
Cc1ccc(C(=O)N/N=C\C=C\c2ccc(Br)cc2)cn1	6	72*	6	6	1	-19	48*	-6	-16
Cc1ccc(C)c(OCCC(=O)OCC(=O)NC2CC2)c1	0	-3	1	0	0	2	x	x	x
O=C(O)Cn1nc2c3c(cccc3c1=O)-c1ccccc1-2	1	0	1	2	-2	-14	x	x	x
NNc1nccc(Nc2ccccc2C(=O)O)n1	0	66*	6	2	20	27	65*	-7	0
COC(=O)[C@H](CC(C)C)NC(=O)NCCC1=CCCCC1	0	85*	-4	5	0	11	-11	-11	x
Cc1ccc(Cn2c(C(CO)Nc3nc(-c4ccc(F)cc4)cs3)nc3ccccc32)cc1 (centres undefined)	-2	-3	22	-32	6	-1	x	x	x
O=C1NC(c2ccccc2)=C(c2ccc3ccccc3n2)C(c2ccncc2)N1 (centres undefined)	2	-1	11	2	-2	-1	x	x	x
C[C@H](CO)N1C[C@H](C)[C@@H](CN(C)S(=O)(=O)c2ccc(F)cc2)Oc2ccc(NC(=O)Nc3ccc4c(c3)OCO4)cc2C1=O	1	53*	11	-12	0	11	7	-11	x
O=C(CNc1ccc(F)cc1)N/N=C1\CCc2ccccc21	3	-11	3	-2	1	-2	x	x	x
Cc1cc(C)n2nc(C(=O)OCC(=O)c3cc(C)n(C)c3C)nc2n1	1	52*	-1	26	1	0	58*	-15	-2
COc1cc(/C=C/c2cc[n+](C)cc2)ccc1OCC(=O)Nc1ccccc1	0	77*	1	-5	-2	-56	89*	-6	-16
SMILES	STEP inh	Scp1 inh	NadD inh	DNMT1 block	LMPTP block	SUMO1-SIM PPI	Scp-1 conf	Scp-1 MG ctr	Scp-1 Tm shift
COc1ccc(S(=O)(=O)N(C)C[C@H]2Oc3c(NC(=O)Nc4c(C)noc4C)cccc3C(=O)N([C@@H](C)CO)C[C@H]2C)cc1	0	56*	-1	-3	-2	0	1	-16	x
Cc1ccccc1-n1nnnc1SCC(=O)c1c(N)n(C)c(=O)n(C)c1=O	-1	45	-3	2	0	6	x	x	x
O=C(Nc1cccc(S(=O)(=O)NC2=NCCCCC2)c1)C1COc2ccccc2O1 (centres undefined)	7	50*	1	31	22	-3	65*	-8	-11
CCOc1cc(S(=O)(=O)Nc2cc(C)cc(C)c2)ccc1Cl	2	66*	-8	-14	3	1	-22	-16	x
N#C/C(=C\c1ccc[nH]1)C(=O)Nc1ccccc1[N+](=O)[O-]	-1	55*	-4	21	32	25	64*	-7	5.3*
C=CC[N+](C)(C)CCCNC(=O)/C=N/O	0	56*	22	-24	-9	-7	-7	-9	x
O=C(N/N=C/C=C/c1ccco1)C(O)c1ccccc1 (centres undefined)	-1	62*	-2	39	-1	-2	53*	-11	2
Cc1cccn2c(=O)c3cc(C(=O)NCc4ccco4)c(=N)n(C4CCCCC4)c3nc12	1	2	-1	6	3	-22	x	x	x
Cc1cc(C)cc(OCCn2nnc3ccccc32)c1	-1	62*	-5	-3	1	4	-13	-16	x
COc1cc2ccccc2cc1C(=O)NC(=S)Nc1ccc(C(=O)O)cc1	10	61*	15	3	39	7	52*	-14	-14
COc1ccccc1CNC(=O)[C@H](C)NC(=O)C1CCN(C(=O)[C@@H](N)CC(C)C)CC1	2	-13	-1	-4	-1	-4	x	x	x
COc1cc(C(=O)NC(=S)Nc2csc(-c3ccc(F)cc3)n2)cc(OC)c1OC	-2	-11	-12	-1	0	1	x	x	x
O=C(COc1ccc2ccccc2c1)NNC(=O)c1ccc([N+](=O)[O-])cc1	14	54*	2	10	21	-9	74*	-7	7.2*
